ChEMBL document CHEMBL1127060 (1993)
Active and inactive are the calls of the source. The rule behind the calls is not given here.

How the values were obtained:
[1] = species on record: Cavia porcellus; experiment: Tested for contraction of guinea pig vas deferens at 37 degree C; Less potent than or equal to ATP; assay type: functional
[2] = species on record: Oryctolagus cuniculus; experiment: Tested for relaxation of carbachol-contracted rabbit mesenteric artery at 37 degree C; Less potent than or equal 2MeSATP; assay type: functional
[3] = species on record: Oryctolagus cuniculus; experiment: Tested for relaxation of carbachol-contracted rabbit aorta at 37 degree C; More potent than or equal to 2MeSATP; assay type: functional
[4] = species on record: Cavia porcellus; experiment: Tested for contraction of guinea pig isolated urinary bladder detrusor muscle at 37 degree C; Less potent than or equal to ATP; assay type: functional; conditions: Muscle tissue
[5] = species on record: Cavia porcellus; experiment: Tested for relaxation of carbachol-contracted guinea pig taenia coli at 37 degree C; Potency equal to ATP; assay type: functional
[6] = Agonism at turkey erythrocyte P2Y receptor.; assay type: functional, Meleagris gallopavo
Outline: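 Turkey erythrocytes labeled 18–24 h at 37 °C with 2-[3H]myo-inositol in inositol-free DMEM; ghosts made by hypotonic lysis (5 mM Na phosphate pH 7.4, 5 mM MgCl2, 1 mM EGTA). PLC assay: ~175 μg protein ghosts, 1 μM GTPγS, Hepes pH 7.0 medium with 424 μM CaCl2, 2 mM EGTA; 5 min, 30 °C; total [3H]inositol phosphates by anion exchange; K0.5 averaged from 3–8 curves.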

[7] = species on record: Oryctolagus cuniculus; experiment: Tested for contraction of rabbit saphenous artery produced by 1 uM alpha,beta-MeATP at 37 degree C; Not active; assay type: functional

Structure (SMILES): Nc1nc(SCCc2ccc([N+](=O)[O-])cc2)nc2c1ncn2C1O[C@H](COP(=O)(O)O)[C@@H](O)[C@H]1O (some centres not stated)
- Relative activity [1]: Partially active
- Relative activity [2]: 5.4
- Relative activity [3]: 6.1
- Relative activity [4]: Partially active
- Relative activity [5]: 6.5
- K 0.5 [6]: 3000 nM
- Relative activity [7]: inactive
